# Reference: ChEMBL document CHEMBL4038338 (J Med Chem, 2017)
# Active and inactive are the calls of the source. The calls are words filed in the database; no cut-off is given here.
# Experiments:
# [1] = target: T1, Carbonyl reductase [NADPH] 1 (Homo sapiens, UniProt P16152); experiment: Drug level in human blood treated with [3H]-labeled N-(4-Amino-3,4-dioxo-1-phenylbutan-2-yl)-2-(3-(4-fluorophenyl)-1H-pyrazol-1-yl)nicotinamide assesseed as cytosolic carbonyl reductase-mediated compound formation; format: ADME; conditions: cytosol
# T1 sequence (P16152 whole entry): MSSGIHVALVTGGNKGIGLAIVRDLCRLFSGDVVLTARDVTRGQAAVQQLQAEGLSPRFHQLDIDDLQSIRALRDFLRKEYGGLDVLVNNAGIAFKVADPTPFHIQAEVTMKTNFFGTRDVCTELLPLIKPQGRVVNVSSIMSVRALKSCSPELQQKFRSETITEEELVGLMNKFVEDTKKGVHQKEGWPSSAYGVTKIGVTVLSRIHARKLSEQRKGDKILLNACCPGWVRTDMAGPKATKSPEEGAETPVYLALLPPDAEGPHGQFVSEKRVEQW
# [2] = target: T1, Carbonyl reductase [NADPH] 1; experiment: Drug level in human hepatocytes treated with [3H]-labeled N-(4-Amino-3,4-dioxo-1-phenylbutan-2-yl)-2-(3-(4-fluorophenyl)-1H-pyrazol-1-yl)nicotinamide assesseed as cytosolic carbonyl reductase-mediated compound formation; format: ADME, cell-based
# [3] = Drug level in monkey blood treated with [3H]-labeled N-(4-Amino-3,4-dioxo-1-phenylbutan-2-yl)-2-(3-(4-fluorophenyl)-1H-pyrazol-1-yl)nicotinamide assesseed as cytosolic carbonyl reductase-mediated compound formation; format: ADME, Macaca mulatta; conditions: rhesus monkey, cytosol
# [4] = Drug level in monkey hepatocytes treated with [3H]-labeled N-(4-Amino-3,4-dioxo-1-phenylbutan-2-yl)-2-(3-(4-fluorophenyl)-1H-pyrazol-1-yl)nicotinamide assesseed as cytosolic carbonyl reductase-mediated compound formation; format: ADME, cell-based, Macaca mulatta; conditions: rhesus monkey
# [5] = Inhibition of human liver cathepsin L using Z-Phe-Arg-AMC as substrate by kinetic fluorescence assay
# [6] = target: T2, Calpain-1 catalytic subunit (Homo sapiens, UniProt P07384); experiment: Inhibition of human erythrocytes calpain-1 using Suc-Leu-Tyr-AMC as substrate by kinetic fluorescence assay; conditions: read-out: Ki
# T2 sequence (P07384 whole entry): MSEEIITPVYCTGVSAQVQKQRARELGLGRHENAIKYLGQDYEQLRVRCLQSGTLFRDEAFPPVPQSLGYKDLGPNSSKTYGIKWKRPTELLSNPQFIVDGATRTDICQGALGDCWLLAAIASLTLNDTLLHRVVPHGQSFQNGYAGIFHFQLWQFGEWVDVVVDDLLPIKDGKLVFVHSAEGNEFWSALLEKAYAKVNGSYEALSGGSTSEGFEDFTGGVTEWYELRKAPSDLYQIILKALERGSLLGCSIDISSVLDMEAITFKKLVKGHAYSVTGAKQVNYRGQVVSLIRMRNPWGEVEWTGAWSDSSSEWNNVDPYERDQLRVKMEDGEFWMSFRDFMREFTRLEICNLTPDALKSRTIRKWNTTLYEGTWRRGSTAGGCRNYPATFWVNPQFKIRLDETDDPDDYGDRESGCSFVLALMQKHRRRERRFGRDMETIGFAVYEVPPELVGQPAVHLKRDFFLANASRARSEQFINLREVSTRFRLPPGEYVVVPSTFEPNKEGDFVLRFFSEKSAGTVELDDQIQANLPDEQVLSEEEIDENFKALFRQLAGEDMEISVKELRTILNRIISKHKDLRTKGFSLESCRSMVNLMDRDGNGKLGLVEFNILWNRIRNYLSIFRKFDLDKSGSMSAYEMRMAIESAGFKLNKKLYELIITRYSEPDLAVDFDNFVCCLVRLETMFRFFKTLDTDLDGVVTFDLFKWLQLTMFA
# [7] = target: Cathepsin S (Homo sapiens, UniProt P25774); experiment: Inhibition of human cathepsin S expressed in Escherichia coli using Z-Val-Val-Arg-AMC as substrate by kinetic fluorescence assay
# [8] = Selectivity ratio of Ki for human liver cathepsin B to Ki for human erythrocytes calpain-1
# [9] = species on record: Homo sapiens; experiment: Selectivity ratio of Ki for recombinant human procathepsin K expressed in Escherichia coli to Ki for human erythrocytes calpain-1
# In short: (§1)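 Ki ratios from kinetic fluorescence assays. Cathepsins B (0.25 nM), L (1 nM), K (3 nM) and S (0.5 nM) in MES buffer at pH 6.0. All at room temperature; Ki by Cheng-Prusoff.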
# [10] = Selectivity ratio of Ki for human liver cathepsin L to Ki for human erythrocytes calpain-1
# [11] = species on record: Homo sapiens; experiment: Selectivity ratio of Ki for recombinant human cathepsin S expressed in Escherichia coli to Ki for human erythrocytes calpain-1; in short: as §1
# [12] = target: T3, Calpain-1 catalytic subunit (Rattus norvegicus) (UniProt P97571); experiment: (§2) Inhibition of calpain-1 in rat hippocampal slices assessed as prevention of NMDA-induced spectrin cleavage preincubated for 30 mins followed by NMDA addition measured after 5 hrs by Western blot analysis
# T3 sequence (whole entry): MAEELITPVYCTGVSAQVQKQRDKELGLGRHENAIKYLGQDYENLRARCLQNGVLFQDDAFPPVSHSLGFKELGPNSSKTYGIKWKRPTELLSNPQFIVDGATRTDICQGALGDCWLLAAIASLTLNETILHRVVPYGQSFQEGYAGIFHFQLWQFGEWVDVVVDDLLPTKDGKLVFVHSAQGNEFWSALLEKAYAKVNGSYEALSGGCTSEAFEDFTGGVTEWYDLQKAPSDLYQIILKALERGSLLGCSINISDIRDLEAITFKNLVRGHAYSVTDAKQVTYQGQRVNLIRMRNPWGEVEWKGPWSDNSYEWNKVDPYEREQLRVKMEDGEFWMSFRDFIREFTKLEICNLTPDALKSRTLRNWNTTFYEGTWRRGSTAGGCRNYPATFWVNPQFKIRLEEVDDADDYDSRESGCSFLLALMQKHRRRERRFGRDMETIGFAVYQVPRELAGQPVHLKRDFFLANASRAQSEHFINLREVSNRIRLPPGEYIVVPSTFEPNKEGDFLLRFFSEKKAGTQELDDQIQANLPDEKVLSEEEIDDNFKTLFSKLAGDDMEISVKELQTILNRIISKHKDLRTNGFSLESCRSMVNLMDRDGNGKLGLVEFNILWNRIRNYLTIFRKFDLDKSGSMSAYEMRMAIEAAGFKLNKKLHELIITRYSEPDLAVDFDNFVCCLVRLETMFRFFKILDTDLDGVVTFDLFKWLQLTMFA
# In short: (§3)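 Organotypic rat hippocampal slice cultures kept 6–8 days in 2% serum medium; 30 min inhibitor pre-incubation, then 10 µM NMDA for 5 h at 34°C, 5% CO2. Slices lysed; 150/145 kDa spectrin breakdown products quantified by densitometric Western blot with anti-spectrin alpha chain antibody.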
# [13] = target: T4, Calpain-1 catalytic subunit (Rattus norvegicus, UniProt P97571); experiment: as §2; in short: as §3
# T4 sequence (P97571 whole entry): T3 sequence (whole entry)
# [14] = target: T5, Calpain-1 catalytic subunit (Homo sapiens) (UniProt P07384); experiment: Inhibition of human erythrocytes calpain-1 using Suc-Leu-Tyr-AMC as substrate in presence of up to 10 mM glutathione by kinetic fluorescence assay
# T5 sequence (whole entry): T2 sequence (P07384 whole entry)
# [15] = Thiol reactivity using recombinant human full length 13C-labeled La antigen (100 to 324 residues) expressed in Escherichia coli BL21(DE3) by ALARM NMR
# [16] = system: Rattus norvegicus; experiment: Neuroprotective activity in Wistar rat assessed as protection against scopolamine-induced cognitive impairment at 1 to 3 mg/kg, sc administered prior to scopolamine induction measured after 24 hrs; format: functional, organism-based
# In short: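 Scopolamine 0.1 mg/kg s.c., with test compound given s.c. beforehand in ethanol/PEG400/water (20:30:50). Single step-through passive avoidance training: 2 min habituation in the lit compartment, then a 0.5 mA, 2 s footshock on entering the dark side. Latency to enter the dark compartment measured 24 h later; n=14–47/group.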
# [17] = target: T3, Calpain-1 catalytic subunit (Rattus norvegicus); experiment: Inhibition of calpain-1 in rat hippocampal slices assessed as prevention of amyloid beta(1-42) globulomer-induced synaptic deficits at 10 nM co-administered with amyloid beta(1-42) globulomer […] by Schaffer collateral analysis; conditions: in the assay text read “after 1 day” for “after 1 hr”
# In short: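 Hippocampal slices from 9–10-day-old Wistar rats cultured 15–18 days; 82 nM Aβ1-42 globulomer added to medium 1 day before recording, with compound co-applied; vehicle-only group included. Slices moved to interface chamber perfused with aCSF ≥1 h before recording; input/output after Schaffer collateral stimulation; 2-way repeated-measures ANOVA, Holm-Sidak.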
# [18] = system: Rattus norvegicus; experiment: Neuroprotective activity in sc dosed Sprague-Dawley rat assessed as increase in microdialysate acetylcholine levels in medial prefrontal cortex measured every 20 mins by HPLC analysis; format: functional, organism-based
# In short: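 Male Sprague-Dawley rats (290–320 g) implanted with medial prefrontal cortex microdialysis probes. Perfusion with Ringer solution containing 1 µM neostigmine at 1.5 µL/min. Twenty-minute fractions collected, six before and six after 1, 3 or 10 mg/kg s.c. (ethanol/PEG400/water vehicle). Acetylcholine measured by HPLC with an enzyme reactor and electrochemical detection, expressed as % of baseline.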
# [19] = system: Rattus norvegicus; experiment: Neuroprotective activity in Fisher rat assessed as effect on latency in rapid eye movement at 1 mg/kg administered via oral gavage measured for 8 hrs at the beginning of 12 hr light period by EEG analysis relative to control; format: functional
# In short: (§4)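 Male Fisher rats (250–330 g) fitted with frontal/occipital EEG electrodes under ketamine/pentobarbital. Dosed by gavage in Cremophor EL/Capmul PG8 (20:80) just before recording. EEG recorded for 8 h from the start of the light period, without food or water. Crossover design with alternate treatment one week later; each animal served as its own control. Results as % of vehicle.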
# [20] = system: Rattus norvegicus; experiment: Neuroprotective activity in Fisher rat assessed as effect on rapid eye movement time at 3 mg/kg administered via oral gavage measured after 8 hrs at the beginning of 12 hr light period by EEG analysis relative to control; format: functional; in short: as §4
# [21] = system: Rattus norvegicus; experiment: Neuroprotective activity in Fisher rat assessed as effect on latency in rapid eye movement at 3 mg/kg administered via oral gavage measured for 8 hrs at the beginning of 12 hr light period by EEG analysis relative to control; format: functional; in short: as §4
# [22] = system: Rattus norvegicus; experiment: Neuroprotective activity in Fisher rat assessed as effect on rapid eye movement time at 10 mg/kg administered via oral gavage measured after 8 hrs at the beginning of 12 hr light period by EEG analysis relative to control; format: functional; in short: as §4
# [23] = system: Rattus norvegicus; experiment: Neuroprotective activity in Fisher rat assessed as effect on latency in rapid eye movement at 10 mg/kg administered via oral gavage measured for 8 hrs at the beginning of 12 hr light period by EEG analysis relative to control; format: functional; in short: as §4
# [24] = target: T3, Calpain-1 catalytic subunit (Rattus norvegicus); experiment: Inhibition of calpain-1 in rat hippocampal slices assessed as prevention of NMDA-induced tau cleavage preincubated for 30 mins followed by NMDA addition measured after 5 hrs by Western blot analysis
# In short: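 Same slice protocol: rat hippocampal organotypic cultures, 30 min inhibitor pre-incubation, 10 µM NMDA for 5 h at 34°C, 5% CO2; lysates probed by densitometric Western blot for the 17 kDa tau cleavage fragment using anti-Tau 1 antibody.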
# [25] = system: Rattus norvegicus; experiment: Neuroprotective activity in Fisher rat assessed as effect on rapid eye movement sleep pattern administered via oral gavage measured after 8 hrs at the beginning of 12 hr light period by EEG analysis; format: functional; in short: as §4
# Sequence of Cathepsin S (P25774 whole entry): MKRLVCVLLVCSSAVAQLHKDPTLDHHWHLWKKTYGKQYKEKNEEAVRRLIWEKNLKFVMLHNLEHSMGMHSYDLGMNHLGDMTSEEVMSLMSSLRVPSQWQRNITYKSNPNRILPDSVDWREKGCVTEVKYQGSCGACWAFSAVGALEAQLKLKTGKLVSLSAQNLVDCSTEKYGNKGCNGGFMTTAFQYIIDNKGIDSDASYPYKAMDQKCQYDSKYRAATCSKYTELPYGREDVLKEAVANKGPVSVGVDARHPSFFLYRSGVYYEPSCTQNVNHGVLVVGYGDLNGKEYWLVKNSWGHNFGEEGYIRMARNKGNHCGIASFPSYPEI
Structure (SMILES),Ki [5] [nM],Ki [6] [nM],Ki [7] [nM],Ratio Ki [8],Ratio Ki [9],Ratio Ki [10],Ratio Ki [11],fIC50 [12] [nM],IC50 [13] [nM],inhibition [14],Thiol reactivity [15],further results
NC(=O)C(O)C(Cc1ccccc1)NC(=O)c1cccnc1-n1ccc(-c2ccc(F)cc2)n1 (configuration not stated),–,–,–,–,–,–,–,–,–,–,–,Drug metabolism [1]: Metabolite_Detected; Drug metabolism [2]: Metabolite_Detected; Drug metabolism [3]: Metabolite_Detected; Drug metabolism [4]: Metabolite_Detected
NC(=O)C(=O)C(Cc1ccccc1)NC(=O)c1cccnc1N1CCC(c2ccccc2)C1 (configuration not stated),39,125,1780,–,–,–,–,–,–,–,–,–
NC(=O)C(=O)C(Cc1ccccc1)NC(=O)c1cccnc1-n1ccc(-c2cccc(C(F)(F)F)c2)n1 (configuration not stated),–,40,–,17,28,>300,> 500,155,5180,Active,Metabolite not detected,–
CCN(CC)Cc1ccc(/C=C/c2ncccc2C(=O)NC(Cc2ccccc2)C(=O)C(N)=O)cc1 (configuration not stated),204,109,> 10000,–,–,–,–,–,–,–,–,–
NC(=O)C(=O)C(Cc1ccccc1)NC(=O)c1cccnc1-n1ccc(-c2ccccc2)n1 (configuration not stated),–,18,–,–,–,–,–,39,971,Active,–,–
NC(=O)C(=O)C(Cc1ccccc1)NC(=O)c1cccnc1-n1ccc(-c2ccc(F)cc2)n1 (configuration not stated),–,34,–,–,–,–,–,41,591,Active,–,Activity [16]: Active; inhibition [17]: Active; Activity [18]: Dose-dependent effect; Activity [19]: 100%; Activity [20]: 131%; Activity [21]: 99%; Activity [22]: 125%; Activity [23]: 80%; fIC50 [24]: 46 nM; Activity [25]: Dose-dependent effect
NC(=O)C(=O)C(Cc1ccccc1)NC(=O)c1cccnc1N1CCN(c2ccccc2)CC1 (configuration not stated),491,250,7260,–,–,–,–,–,–,–,–,–
NC(=O)C(=O)C(Cc1ccccc1)NC(=O)c1cccnc1-n1cc2ccccc2n1 (configuration not stated),–,46,–,6,6,124,51,288,3200,Active,Metabolite not detected,–
CCN(CC)Cc1ccc(-c2ccn(-c3ncccc3C(=O)NC(Cc3ccccc3)C(=O)C(N)=O)n2)cc1 (configuration not stated),–,100,–,<1,< 1,3,69,–,> 10000,Active,Metabolite not detected,–
